We go through 14 compounds from PubChem BioAssay.

Assay [1] can be described thus: Her2 expression decrease, cell viability multiplex – SKBR3 breast tumor cells, AlphaScreen, ATP viability, primary screen (AID 461;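 active means Her2 level under about 52% in both replicate screens, with viability over 70% of control, limit read from the data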;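 on Her2 level: lower value means less Her2 protein in the cells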;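 on viability: percent of carrier control wells set as 100% viability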). The settings on record: SKBR3 Her2 protein level, 18-24 h, measured here: SKBR3 viability, ATP luminescence, at 10 µM. For orientation: In Alpha technology, singlet oxygen from a donor bead excites a nearby acceptor bead.
The target in assay [2] is Receptor tyrosine-protein kinase erbB-2 (Homo sapiens) (UniProt P04626). The assay is described as above. The settings on record: 18-24 h, at 10 µM, stronger effect = lower value.
Chain of Receptor tyrosine-protein kinase erbB-2 (Homo sapiens) (P04626 whole entry, looked up): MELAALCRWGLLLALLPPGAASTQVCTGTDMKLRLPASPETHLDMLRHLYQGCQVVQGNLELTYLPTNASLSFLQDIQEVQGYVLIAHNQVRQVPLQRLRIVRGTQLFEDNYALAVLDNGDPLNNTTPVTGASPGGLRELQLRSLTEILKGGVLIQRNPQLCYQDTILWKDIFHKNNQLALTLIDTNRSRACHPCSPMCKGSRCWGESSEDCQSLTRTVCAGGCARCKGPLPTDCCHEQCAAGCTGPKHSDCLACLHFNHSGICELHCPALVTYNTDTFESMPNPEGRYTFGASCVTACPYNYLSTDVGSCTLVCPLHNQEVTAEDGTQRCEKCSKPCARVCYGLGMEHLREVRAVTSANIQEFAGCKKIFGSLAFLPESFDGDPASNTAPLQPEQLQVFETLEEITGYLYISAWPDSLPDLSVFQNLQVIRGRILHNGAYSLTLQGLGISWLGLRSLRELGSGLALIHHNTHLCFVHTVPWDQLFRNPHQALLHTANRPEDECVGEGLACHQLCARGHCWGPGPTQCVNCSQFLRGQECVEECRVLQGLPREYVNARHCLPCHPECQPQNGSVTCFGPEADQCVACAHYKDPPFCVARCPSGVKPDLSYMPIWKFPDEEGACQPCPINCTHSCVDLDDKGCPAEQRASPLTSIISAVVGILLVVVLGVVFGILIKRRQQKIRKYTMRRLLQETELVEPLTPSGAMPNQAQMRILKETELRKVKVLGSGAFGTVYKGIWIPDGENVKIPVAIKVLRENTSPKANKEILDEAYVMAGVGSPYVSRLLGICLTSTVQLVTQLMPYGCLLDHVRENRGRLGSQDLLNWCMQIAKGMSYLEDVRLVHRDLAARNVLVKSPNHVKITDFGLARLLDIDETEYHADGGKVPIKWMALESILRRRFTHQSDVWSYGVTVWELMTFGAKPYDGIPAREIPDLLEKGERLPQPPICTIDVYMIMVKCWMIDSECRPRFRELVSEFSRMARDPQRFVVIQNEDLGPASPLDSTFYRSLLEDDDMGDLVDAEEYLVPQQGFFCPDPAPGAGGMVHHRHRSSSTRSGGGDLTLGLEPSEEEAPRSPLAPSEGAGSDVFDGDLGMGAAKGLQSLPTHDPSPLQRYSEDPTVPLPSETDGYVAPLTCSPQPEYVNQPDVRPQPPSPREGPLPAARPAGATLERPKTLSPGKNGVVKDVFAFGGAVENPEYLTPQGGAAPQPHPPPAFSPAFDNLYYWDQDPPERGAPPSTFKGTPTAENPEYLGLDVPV
Assay [3] in a line: reduced viability of SK-BR-3 breast cancer cells – cell-based, 24 h, human, pilot screen (AID 572;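 active means viability at or below 10% of carrier control in both of two separate runs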;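 further: compound exposure lasted between 18 and 24 h rather than exactly 24 h; 100% = carrier-treated control wells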). The settings on record: SK-BR-3 viability, CellTiter-Glo luminescence, at 10 µM, stronger effect = lower value. (In general: Cellular ATP, detected with luciferase, serves as a proxy for viable cell number.)
Assay [4] is described as follows: HUVEC growth inhibition – cell-based, human, primary screen (AID 575;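 active means viability at or below 30% in both replicate assays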;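 further: 100% = median of untreated cell wells with 0.1% DMSO on each plate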). The settings on record: HUVEC proliferation, CellTiter-Glo luminescence, 72 h; at 10 µM; stronger effect = lower value. In short, it runs like this:
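Test system – primary HUVEC, no more than 12 passages · Dosing – one dose, 10 µM final, 0.1% DMSO · Times – 72 h treatment at 37 °C · Measured by – ATP-based CellTiter-Glo luminescent read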

Assay [5] is described as follows: H69AR cell proliferation blockers – human, duplicate replicates, primary screen (AID 580).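 Further: 100% = mean luminescence of untreated wells and 0% = no signal.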 The note with it: H69AR lung tumor cells viability, ATP luminescence, 72 h; at 10 µM; stronger effect = lower value.
A short description of assay [6]: MRP1 drug-resistance reversers in H69AR cells – cell-based, doxorubicin co-treatment, pilot screen (AID 601;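 active means viability loss from added drug above about 55%, and viability with drug at most 40%, in both replicates, limit read from the data, passing the limit was not always enough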). The settings on record: CellTiter-Glo, 72 h, at 10 µM; for differential viability (reversal): stronger effect = higher value.
A short description of assay [7]: yeast transport mutant growth inhibition pilot in 384-well plates, post-Golgi transport modulator project (AID 636; in the data active means inhibition above about 31%). The note with it: absorbance 615 nm, about 18 h, stronger effect = higher value.
Assay [8] is described as follows: growth suppression of yeast trafficking mutant, preliminary HTS, modulators of trafficking downstream of Golgi apparatus project, 1536-format plate, OD 615 nm (AID 637; in the data active means inhibition above about 30%). The note with it: yeast transport mutant growth, absorbance 615 nm, 18 h; stronger effect = higher value.
The mark [9] stands for this setting: H69AR cells + 2 uM doxorubicin, measured here: viability with 2 uM doxorubicin, stronger effect = lower value.
Where [10] appears, read: H69AR cells, compound alone cytotoxicity.

The source made the active and inactive calls.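 How the source made its calls, unless noted: active means viability at or under a set limit in both replicates, limit being median viability minus 3 SD (cut at about 48% in these data, passing the limit was not always enough); inconclusive means at or under the limit in just one replicate; inactive means at or above the limit in both replicates.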

With `CCOc1ccc(-c2nc(C#N)c(N3CCCCCC3)o2)cc1`, the viability in assay [1] was 138%; in assay [3] it was 138% (inactive); in assay [4], 79.5% (inactive); in assay [5], 94.7% (inactive); in assay [6] (setting [9]) it was 95.2%; in assay [6] (setting [10]), 94.7%. Besides, the Her2 level in assay [2] is 82% (inactive). The differential viability (reversal) in assay [6] (H69AR cells + 2 uM doxorubicin) is -0.54% (inactive). Also, the inhibition in assay [7] is 0.64% (inactive); in assay [8], -0.17% (inactive).

`C=Cn1c(C(=O)O)cc(CC)c1-c1ccccc1`: the viability in assay [1] is 96%; in assay [3] it was 96% (inactive); in assay [4], 100% (inactive); in assay [5], 106% (inactive); in assay [6] (setting [9]), 104%; in assay [6] (setting [10]), 106%. Also, the Her2 level in assay [2] is 101% (inactive). Moreover, in assay [6] (H69AR cells + 2 uM doxorubicin), the differential viability (reversal) was 2.8% (inactive). Besides, the inhibition in assay [7] was -4.4% (inactive); in assay [8], -7.42% (inactive).

For the compound `O=C(CN1C(=O)CSC1=O)N1CCc2ccccc2C1`, the viability in assay [1] is 100%; in assay [3], 100% (inactive); in assay [4], 73.4% (inactive); in assay [5] it was 89.6% (inactive); in assay [6] (setting [9]), 89.3%; in assay [6] (setting [10]), 89.6%. In addition, the Her2 level in assay [2] is 98% (inactive). Also, in assay [6] (H69AR cells + 2 uM doxorubicin), the differential viability (reversal) is 0.255% (inactive). The inhibition is -2.34% (inactive) in assay [7] and -3.5% (inactive) in assay [8].

Take `O=C(CN1CCC(n2nnc3cc(F)ccc32)CC1)Nc1ccc2c(c1)CCC2`: the viability is 93% in assay [1]; 93% (inactive) in assay [3]; 79.5% (inactive) in assay [4]; 86.3% (inactive) in assay [5]; 91.8% in assay [6] (setting [9]); 86.3% in assay [6] (setting [10]). Besides, in assay [2], the Her2 level is 104% (inactive). In addition, the differential viability (reversal) in assay [6] (H69AR cells + 2 uM doxorubicin) is -5.55% (inactive). The inhibition in assay [7] is -4.59% (inactive); in assay [8], -3.5% (inactive).

Take `Cc1ccc(S(=O)(=O)N(CCO)c2cc3c(s2)CCCC3)cc1`: the viability in assay [1] is 114%; in assay [3], 114% (inactive); in assay [4] it was 68.6% (inactive); in assay [5] it was 81.9% (inactive); in assay [6] (setting [9]), 85.6%; in assay [6] (setting [10]), 81.9%. The Her2 level in assay [2] was 94.5% (inactive). In addition, in assay [6] (H69AR cells + 2 uM doxorubicin), the differential viability (reversal) was -3.64% (inactive). Also, the inhibition is -5.32% (inactive) in assay [7] and -7.5% (inactive) in assay [8].

Regarding `CCC(=O)Nc1c(C#N)c2nc3ccccc3nc2n1-c1ccccc1C`, the viability in assay [1] is 95%; in assay [3], 95% (inactive); in assay [4], 99.2% (inactive); in assay [5], 87.5% (inactive); in assay [6] (setting [9]), 91%; in assay [6] (setting [10]), 87.5%. In assay [2], the Her2 level is 82.5% (inactive). For the same compound, in assay [6] (H69AR cells + 2 uM doxorubicin), the differential viability (reversal) was -3.52% (inactive). The results for the inhibition in assay [7] and in assay [8] were -5.2% (inactive) and 8.85% (inactive), respectively.

Consider `COc1ccc(N2CCN(C(=O)CSc3nnc4n3C(C)(C)Cc3ccccc3-4)CC2)cc1`, for which the viability in assay [1] is 96%; in assay [3] it was 96% (inactive); in assay [4], 84.3% (inactive); in assay [5], 88.7% (inactive); in assay [6] (setting [9]) it was 93.1%; in assay [6] (setting [10]) it was 88.7%. In addition, in assay [2], the Her2 level was 100% (inactive). Besides, in assay [6] (H69AR cells + 2 uM doxorubicin), the differential viability (reversal) was -4.46% (inactive). Besides, the inhibition is -5.79% (inactive) in assay [7] and -1.61% (inactive) in assay [8].

Consider `CCCCOC(=O)CNc1nnc(SCC(=O)OCC)[nH]c1=O`, for which the viability was 114% in assay [1]; 114% (inactive) in assay [3]; 74.8% (inactive) in assay [4]; 98.6% (inactive) in assay [5]; 86.9% in assay [6] (setting [9]); 98.6% in assay [6] (setting [10]). Also, in assay [2], the Her2 level was 87% (inactive). In addition, the differential viability (reversal) in assay [6] (H69AR cells + 2 uM doxorubicin) was 11.7% (inactive). The inhibition in assay [7] is -0.91% (inactive); in assay [8], -3.81% (inactive).

As to `O=C(O)CCc1ccc(-c2cccs2)o1`, the viability is 94% in assay [1]; 94% (inactive) in assay [3]; 95.9% (inactive) in assay [4]; 95.9% (inactive) in assay [5]; 91.6% in assay [6] (setting [9]); 95.9% in assay [6] (setting [10]). Further, the Her2 level in assay [2] is 86% (inactive). Moreover, the differential viability (reversal) in assay [6] (H69AR cells + 2 uM doxorubicin) is 4.25% (inactive). Moreover, the inhibition in assay [7] is -0.26% (inactive); in assay [8], -5.67% (inactive).

Take `CCCOC(=O)c1[nH]c2c(c1C)C(=O)CC(c1ccc(OC)c(OC)c1)C2` (stereo not given): the viability in assay [1] was 99%; in assay [3], 99% (inactive); in assay [4] it was 84.7% (inactive); in assay [5] it was 96% (inactive); in assay [6] (setting [9]), 95.3%; in assay [6] (setting [10]), 96%. The Her2 level in assay [2] is 151% (inactive). Besides, the differential viability (reversal) in assay [6] (H69AR cells + 2 uM doxorubicin) was 0.765% (inactive). Moreover, the figures for the inhibition in assay [7] and in assay [8] were 2.63% (inactive) and -11.2% (inactive), respectively.

As to `CC1CCN(S(=O)(=O)c2ccc3[nH]cc(C(=O)NCCN4CCOCC4)c(=O)c3c2)CC1`, the viability in assay [1] was 108%; in assay [3], 108% (inactive); in assay [4] it was 94% (inactive); in assay [5] it was 96.4% (inactive); in assay [6] (setting [9]), 94.1%; in assay [6] (setting [10]), 96.4%. For the same compound, the Her2 level in assay [2] is 104% (inactive). The differential viability (reversal) in assay [6] (H69AR cells + 2 uM doxorubicin) was 2.28% (inactive). For the same compound, the values for the inhibition in assay [7] and in assay [8] were -6.67% (inactive) and -3.06% (inactive), respectively.

Regarding `O=C(NCC1COCCO1)C1CCN(S(=O)(=O)c2ccccc2)CC1` (stereo not given), the viability in assay [1] was 90%; in assay [3], 90% (inactive); in assay [4] it was 106% (inactive); in assay [5] it was 109% (inactive); in assay [6] (setting [9]) it was 99.2%; in assay [6] (setting [10]), 109%. Besides, the Her2 level in assay [2] is 119% (inactive). Besides, in assay [6] (H69AR cells + 2 uM doxorubicin), the differential viability (reversal) is 10.3% (inactive). Moreover, the inhibition in assay [7] was 1.2% (inactive); in assay [8], -7.26% (inactive).

For the compound `CCCCNS(=O)(=O)c1ccc(OC)c2ncccc12`, the viability in assay [1] was 102%; in assay [3], 102% (inactive); in assay [4], 102% (inactive); in assay [5], 90% (inactive); in assay [6] (setting [9]), 89.7%; in assay [6] (setting [10]), 90%. In assay [2], the Her2 level was 108% (inactive). Further, the differential viability (reversal) in assay [6] (H69AR cells + 2 uM doxorubicin) was 0.295% (inactive). Further, the inhibition in assay [7] is -4.32% (inactive); in assay [8], -3.33% (inactive).

Regarding `O=c1cc(CSc2ccccn2)c2ccccc2[nH]1`, the viability in assay [1] was 91.5%; in assay [3] it was 91.5% (inactive); in assay [4], 85.2% (inactive); in assay [5] it was 93.1% (inactive); in assay [6] (setting [9]) it was 85.1%; in assay [6] (setting [10]) it was 93.1%. Further, the Her2 level in assay [2] was 76% (inactive). The differential viability (reversal) in assay [6] (H69AR cells + 2 uM doxorubicin) was 8.09% (inactive). Moreover, the inhibition is -4.46% (inactive) in assay [7] and 4.13% (inactive) in assay [8].

The term viability denotes a read-out of living cells in per cent, often relative to untreated cells. As usually defined, the inhibition is the relative decrease from the control value, in per cent.
